Reference: ChEMBL document CHEMBL1156525, “A small-molecule therapeutic lead for Huntington's disease: preclinical pharmacology and efficacy of C2-8 in the R6/2 transgenic mouse” (Proc Natl Acad Sci U S A, 2007)
The source made the active and inactive calls. No cut-off for these calls is given here.

Legend:
[1] = test system: Mus musculus; experiment: Decrease in striatal nuclear aggregate volume in R6/2 mouse at 200 mg/kg by nucleator method; assay type: functional; parameters: scale not given: the % may be the effect or the level left
Outline: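 R6/2 mice dosed orally twice daily from 3 weeks of age, perfusion-fixed at 90 days. Floating forebrain sections at the anterior commissure crossing were stained with EM48 (1:2,000) for 2 days, then biotinylated secondary antibody and ABC development. Intranuclear aggregate volume in the striatum measured by the nucleator method. Compared with vehicle-treated R6/2 mice.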

[2] = target: T1, Adenosine receptor A3 (Homo sapiens, UniProt P0DMS8); experiment: Inhibition of adenosine A3 receptor
T1 sequence (P0DMS8 whole entry): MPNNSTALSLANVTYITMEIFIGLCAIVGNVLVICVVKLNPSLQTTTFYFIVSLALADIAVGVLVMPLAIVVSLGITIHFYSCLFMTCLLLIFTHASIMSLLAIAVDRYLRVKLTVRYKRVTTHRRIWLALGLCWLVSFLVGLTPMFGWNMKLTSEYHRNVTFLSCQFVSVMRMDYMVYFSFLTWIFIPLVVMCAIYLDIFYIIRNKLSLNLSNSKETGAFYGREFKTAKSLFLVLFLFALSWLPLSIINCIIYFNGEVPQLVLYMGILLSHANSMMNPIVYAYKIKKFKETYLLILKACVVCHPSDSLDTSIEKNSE
Outline: (§1)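 Screened against a panel of 60 receptors, ion channels and transporters expressed in mammalian brain. Receptor-binding profile reported as IC50.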

[3] = test system: Mus musculus; experiment: Toxicity in R6/2 mouse assessed as survival at 200 mg/kg/12 hrs for 4 weeks; assay type: organism-based; details: in vivo
[4] = test system: Mus musculus; experiment: Decrease in neuronal atrophy in R6/2 mouse assessed as striatal neuronal cell body volume at 200 mg/kg relative to control; assay type: functional; parameters: scale not given: the % may be the effect or the level left
Outline: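 Female R6/2 mice given oral gavage twice daily from 3 weeks of age until death or kill. Perfused at 90 days with 2% paraformaldehyde. Every eighth 50 μm thionin-stained section used; striatal neuronal cell body volume estimated stereologically by the nucleator method. n = 10; mean ± SEM; ANOVA versus placebo-treated R6/2 mice.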

[5] = test system: Brain; experiment: Drug concentration in mouse brain at 10 mg/kg, po after 16 hrs; assay type: ADME, organism-based; parameters: dose 10 mg/kg, route oral; details: in vivo
Outline: (§2)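 Wild-type mice given single oral doses of 5, 10, 25 or 50 mg/kg. Plasma and brain sampled at 1, 4 and 8 h after dosing, and also at 16 and 24 h. Drug measured by HPLC/MS. n = 5; SD. Half-lives derived from the concentration–time course.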

[6] = target: Sodium-dependent dopamine transporter (Homo sapiens, UniProt Q01959); experiment: Inhibition of DAT; outline: as §1
Chain of Sodium-dependent dopamine transporter (Q01959 whole entry): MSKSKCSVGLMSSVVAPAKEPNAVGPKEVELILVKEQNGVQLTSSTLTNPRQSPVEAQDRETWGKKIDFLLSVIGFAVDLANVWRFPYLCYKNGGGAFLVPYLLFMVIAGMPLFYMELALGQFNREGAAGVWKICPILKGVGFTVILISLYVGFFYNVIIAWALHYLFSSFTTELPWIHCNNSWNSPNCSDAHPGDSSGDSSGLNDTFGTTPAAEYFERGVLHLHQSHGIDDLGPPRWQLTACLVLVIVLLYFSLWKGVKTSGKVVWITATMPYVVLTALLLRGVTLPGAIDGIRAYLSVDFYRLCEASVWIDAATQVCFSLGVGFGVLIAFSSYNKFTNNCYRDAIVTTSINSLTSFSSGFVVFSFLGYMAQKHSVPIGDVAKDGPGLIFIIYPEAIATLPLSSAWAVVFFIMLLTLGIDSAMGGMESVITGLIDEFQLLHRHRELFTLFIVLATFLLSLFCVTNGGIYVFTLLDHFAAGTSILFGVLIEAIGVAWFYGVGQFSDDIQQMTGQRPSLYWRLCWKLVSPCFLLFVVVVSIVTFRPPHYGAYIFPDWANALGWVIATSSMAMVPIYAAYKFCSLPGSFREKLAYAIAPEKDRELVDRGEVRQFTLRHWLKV

[7] = test system: Mus musculus; experiment: Toxicity in R6/2 mouse assessed as survival at 100 mg/kg/12 hrs for 4 weeks; assay type: organism-based; details: in vivo
[8] = test system: Mus musculus; experiment: Toxicity in R6/2 mouse assessed as effect on body weight at 50 mg/kg/12 hrs for 4 weeks; assay type: organism-based; details: in vivo
Outline: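 Chronic tolerability study in adult R6/2 mice, n = 10 per group, dosed with 50, 100 or 200 mg/kg/12 h for 4 weeks by oral gavage. Body weight recorded weekly at the same time of day.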

[9] = Inhibition of opioid receptor; outline: as §1
[10] = test system: Mus musculus; experiment: Reduction of decrease in motor dysfunction in R6/2 mouse assessed as improvement in wire-hang endurance at 100 mg/kg/12 hrs after 12.5 weeks; assay type: functional, organism-based
Outline: (§3)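 Female R6/2 mice dosed by oral gavage at 0, 100 or 200 mg/kg/12 h from 24 days of age. Wire-hang endurance tested at 9.5 and 12.5 weeks: mouse placed on horizontal wire mesh, mesh gently inverted, and time hanging recorded. Three trials per day on three consecutive days, averaged. n = 15; geometric mean ± 95% CI; mixed-model analysis.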

[11] = species: Mus musculus; experiment: Reduction of decrease in motor dysfunction in R6/2 mouse assessed as increase in latency to fall at 8 weeks of age by rotarod test; assay type: functional; parameters: scale not given: the % may be the effect or the level left
Outline: (§4)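 R6/2 mice dosed orally at 0, 100 or 200 mg/kg/12 h from 24 days of age until death. Rotarod latency to fall tested at 5, 8 and 11 weeks of age. n = 15; geometric mean ± 95% CI; mixed-model analysis.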

[12] = Lipophilicity, log P of the compound; assay type: physicochemical; details: octanol/water
[13] = species: Mus musculus; experiment: Reduction of decrease in motor dysfunction in R6/2 mouse assessed as improvement in wire-hang endurance after 9.5 weeks; assay type: organism-based; details: in vivo, 1596 h; outline: as §3
[14] = test system: Mus musculus; experiment: Toxicity in R6/2 mouse assessed as body weight at 200 mg/kg/12 hrs for 4 weeks; assay type: organism-based; details: in vivo
Outline: (§5)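 Chronic tolerability study in adult female R6/2 mice (back-crossed onto C57BL/6 × CBA F1), n = 10 per group. Oral gavage twice daily at 50, 100 or 200 mg/kg/12 h for 4 weeks, given as a suspension made fresh daily. Body weight was recorded weekly at the same time of day.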

[15] = Half life in po dosed mouse brain; assay type: ADME, organism-based; outline: as §2
[16] = species: Mus musculus; experiment: Reduction of decrease in motor dysfunction in R6/2 mouse assessed as increase in latency to fall at 11 weeks of age by rotarod test; assay type: functional; parameters: scale not given: the % may be the effect or the level left; outline: as §4
[17] = Plasma half life in po dosed mouse; assay type: ADME, organism-based; outline: as §2
[18] = test system: Mus musculus; experiment: Toxicity in R6/2 mouse assessed as effect on body weight at 100 mg/kg/12 hrs for 4 weeks; assay type: organism-based; details: in vivo; outline: as §5
[19] = test system: PC-12; experiment: Inhibition of polyQ aggregation in rat PC12 cells; assay type: functional, cell-based
[20] = Drug level in mouse cerebral cortex at 50 mg/kg, po administered for 5 days after 5 hrs; assay type: ADME, organism-based; parameters: dose 50 mg/kg, route oral; details: read-out: Drug uptake
Outline: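 Wild-type mice (n = 5) given 50 mg/kg by oral gavage as a suspension for 5 days. Killed 5 h after the last dose. Cortex (20–30 mg) sonicated in acetonitrile/0.4% acetic acid at −10°C, centrifuged, and the supernatant dried and reconstituted in mobile phase. Analysed by LC electrochemical array against a 0.8 μg/ml standard.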

[21] = test system: Plasma; experiment: Drug concentration in mouse plasma at 25 mg/kg, po after 24 hrs; assay type: ADME, organism-based; parameters: dose 25 mg/kg, route oral; details: in vivo; outline: as §2

Structure (SMILES): O=C(Nc1ccc(Br)cc1)c1cccc(S(=O)(=O)Nc2ccc(Br)cc2)c1
- Activity [1]: 35%
- IC50 [2]: 5.76 µM
- Activity [3]: Non-toxic
- Activity [4]: 20%
- Drug uptake [5]: < 15 pmol/g
- IC50 [6]: 1.7 µM
- Activity [7]: Non-toxic
- Activity [8]: Non-toxic
- IC50 [9]: 2.79 µM
- Activity [10]: Active
- Activity [11]: 37%
- logP [12]: 5.2
- Activity [13]: Active
- Activity [14]: Non-toxic
- half-life [15]: 1.6 h
- Activity [16]: 43%
- half-life [17]: 1.5 h
- Activity [18]: Non-toxic
- IC50 [19]: 0.05 µM
- concentration at 5 h [20]: 25 µM
- Cp [21]: < 3 pmol/g
